ChEMBL document CHEMBL4477218 (J Med Chem, 2016)
Converted amounts (≈) assume the structure as drawn.

Legend:
Format in all cases: functional
[1] = system: Staphylococcus aureus; assay: Antibacterial activity against TMP/methicillin-resistant Staphylococcus aureus ATCC 43300 after 18 hrs by CLSI M100-S16 method; settings: ATCC 43300, 18 h
Outline: (§1)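 Broth microdilution per CLSI guideline in Isosensitest broth, final inoculum 5 x 10^5 CFU/mL, 18 h at 37 °C. Growth read at A600. MIC taken as the lowest inhibitor concentration visually inhibiting growth, confirmed colorimetrically with Presto Blue. Isosensitest broth with 10 µg/mL thymidine used to check off-target antibacterial activity. Mutant strains were selected on agar containing 6x MIC of an earlier propargyl-linked antifolate and sequenced.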

[2] = system: Staphylococcus aureus; assay: Antibacterial activity against TMP/methicillin-resistant Staphylococcus aureus harboring DHFR F98Y mutant after 18 hrs by CLSI M100-S16 method; outline: as §1
[3] = system: Staphylococcus aureus; assay: Antibacterial activity against TMP/methicillin-resistant Staphylococcus aureus harboring DHFR H30N mutant after 18 hrs by CLSI M100-S16 method; outline: as §1
[4] = system: Staphylococcus aureus; assay: Antibacterial activity against TMP/methicillin-resistant Staphylococcus aureus harboring DHFR H149R mutant after 18 hrs by CLSI M100-S16 method; outline: as §1
[5] = system: Staphylococcus aureus; assay: Antibacterial activity against TMP/methicillin-resistant Staphylococcus aureus harboring DHFR H30N/F98Y double mutant after 18 hrs by CLSI M100-S16 method; outline: as §1
[6] = system: Staphylococcus aureus; assay: Antibacterial activity against TMP/methicillin-resistant Staphylococcus aureus harboring DHFR F98Y/H149R double mutant after 18 hrs by CLSI M100-S16 method; outline: as §1

| SMILES | MIC [1] [mg/L] | MIC [2] [mg/L] | MIC [3] [mg/L] | MIC [4] [mg/L] | MIC [5] [mg/L] | MIC [6] [mg/L] |
| --- | --- | --- | --- | --- | --- | --- |
| CCc1nc(N)nc(N)c1C#CC(C)c1cc(OC)cc(-c2ccncc2)c1 (centres undefined) | 0.0781 (≈ 0.209 µM) | 2.5 (≈ 6.69 µM) | 2.5 (≈ 6.69 µM) | 2.5 (≈ 6.69 µM) | 20 (≈ 53.6 µM) | 80 (≈ 214 µM) |
| CCc1nc(N)nc(N)c1C#CC(C)c1cc(-c2ccncc2)ccc1OC (centres undefined) | 0.625 (≈ 1.67 µM) | 2.5 (≈ 6.69 µM) | 2.5 (≈ 6.69 µM) | 2.5 (≈ 6.69 µM) | 20 (≈ 53.6 µM) | 40 (≈ 107 µM) |
| CCc1nc(N)nc(N)c1C#CCc1cc(-c2ccc(C(=O)O)cc2)ccc1OC | 0.0195 (≈ 0.0485 µM) | 0.156 (≈ 0.388 µM) | 0.156 (≈ 0.388 µM) | 0.156 (≈ 0.389 µM) | 6.25 (≈ 15.5 µM) | > 50 |
| CCc1nc(N)nc(N)c1C#C[C@H](C)c1cc(OC)cc(-c2ccc(C(=O)O)cc2)c1 | 0.0098 (≈ 0.0235 µM) | 0.0781 (≈ 0.188 µM) |  | 0.0391 (≈ 0.0939 µM) |  | 2.5 (≈ 6 µM) |
| CCc1nc(N)nc(N)c1C#C[C@@H](C)c1cc(OC)cc(-c2ccc(C(=O)O)cc2)c1 | 0.0098 (≈ 0.0235 µM) |  | 0.0781 (≈ 0.188 µM) | 0.0781 (≈ 0.188 µM) | 1.25 (≈ 3 µM) | 1.25 (≈ 3 µM) |
| CCc1nc(N)nc(N)c1C#CCc1cc(OC)cc(-c2ccc(C(=O)O)cc2)c1 | 0.0195 (≈ 0.0485 µM) | 0.156 (≈ 0.388 µM) | 0.156 (≈ 0.388 µM) | 0.156 (≈ 0.388 µM) | 5 (≈ 12.4 µM) | 10 (≈ 24.8 µM) |
| CCc1nc(N)nc(N)c1C#C[C@H](C)c1cc(-c2ccc(C(=O)O)cc2)ccc1OC | 0.0391 (≈ 0.0939 µM) | 0.156 (≈ 0.375 µM) | 0.156 (≈ 0.375 µM) | 0.0781 (≈ 0.188 µM) | > 40 | > 40 |
| CCc1nc(N)nc(N)c1C#C[C@H](C)c1cc2c(c(-c3ccncc3)c1)OCO2 | 0.0195 (≈ 0.0503 µM) | 1.25 (≈ 3.23 µM) | 2.5 (≈ 6.45 µM) | 2.5 (≈ 6.45 µM) | 20 (≈ 51.6 µM) | 20 (≈ 51.6 µM) |
| CCc1nc(N)nc(N)c1C#C[C@H](C)c1cc(OC)cc(-c2ccncc2)c1 | 0.0391 (≈ 0.105 µM) | 0.625 (≈ 1.67 µM) | 0.625 (≈ 1.67 µM) | 0.625 (≈ 1.67 µM) | 40 (≈ 107 µM) | 20 (≈ 53.6 µM) |
| CCc1nc(N)nc(N)c1C#CC(C)c1cc2c(c(-c3ccncc3)c1)OCO2 (centres undefined) | 0.0781 (≈ 0.202 µM) | 1.25 (≈ 3.23 µM) | 5 (≈ 12.9 µM) | 5 (≈ 12.9 µM) | 40 (≈ 103 µM) | 40 (≈ 103 µM) |
| CCc1nc(N)nc(N)c1C#CCc1cc(OC)c(OC)c(-c2ccncc2)c1 | 0.0195 (≈ 0.0501 µM) | 0.625 (≈ 1.6 µM) | 0.625 (≈ 1.6 µM) | 0.625 (≈ 1.6 µM) | 20 (≈ 51.4 µM) | 40 (≈ 103 µM) |
| CCc1nc(N)nc(N)c1C#C[C@@H](C)c1cc(-c2ccncc2)ccc1OC | 0.0195 (≈ 0.0522 µM) | 1.25 (≈ 3.35 µM) | 0.625 (≈ 1.67 µM) | 1.25 (≈ 3.35 µM) | 10 (≈ 26.8 µM) | 20 (≈ 53.6 µM) |
